Bioassay records deposited in PubChem by several laboratories.
Rows were chosen to be rich in hits. Some 3.1% of all compounds tested hit in one or more screens of this group.
Calb FLC: C. albicans growth inhibition with fluconazole, primary screen, CaCi-2 strain, Alamar Blue fluorescence; C. albicans CaCi-2 (fluconazole-resistant clinical isolate) + fluconazole, 48 h; growth inhibition, % (test concentration not listed); 300,000 tested, 0.57% active; AID 1979, 2009;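 active means growth inhibition above about 58% in most replicates, limit read from the data, passing the limit was not always enough; inconclusive means exactly half the replicates above a set limit; inactive means most replicates below a set limit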;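 further: all wells also contain fluconazole at 8 µg/ml as a sub-toxic cotreatment; 0% = median of DMSO wells and 100% = median of geldanamycin control wells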
Beta cell apopt: inhibitors of cytokine-induced beta cell apoptosis, primary screen, luminescence; INS-1E cytokine-induced death, ATP luminescence, 48 h; percent of positive-control rescue, neutral wells zero; protection from apoptosis, % (concentration not given with the values); 300,000 tested, 0.8% active; AID 435005, 2010;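 active means Every replicate reaches about 75%, or at least half do and their mean reaches it too, limit read from the data; inconclusive means At least half of replicates reach the limit but their mean does not; inactive means Under half of replicates reach the limit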;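 further: 0% = cytokine-treated negative control wells and 100% = positive control rescue; higher means more ATP so stronger rescue from cytokine killing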
A1 inh: caspase 3/7 activation in MEF A1-2A-BIM cells, primary screen, A1 inhibitor project, cell-based, luminescence, HTS. Caspase-Glo 3/7 luminescence, 3 h; percent of clofoctol response, vehicle zero. 330,000 tested, 0.066% active. caspase activation, % (concentration not given with the values);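 active means over half of replicate activation scores above 10%, or exactly half above 10 with the replicate mean above 10; inconclusive means replicate mean below 10 yet half the replicates above 10; inactive means over half of replicates below 10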
H9c2 TAG inh: inhibitors of triacylglycerol accumulation, primary screen, cell-based, uHTS, fluorescence, H9c2; H9c2 cells, Nile Red lipid (TAG) fluorescence; cells loaded with 200 µM oleic acid; inhibition, % at 12.5 µM; 230,000 tested, 0.66% active; AID 651582, 2012;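 active means pattern-corrected inhibition of lipid staining of at least 50% with the nuclear-stain viability signal not falling by more than 50%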;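 further: 0% = DMSO wells and 100% = triacsin C control wells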
CSC inhib: cancer stem cell viability inhibitors, primary screen, luminescence | AID 2717, 2010 | inhibition, % at 7.5 µM | cancer stem cell-like cells viability | 300,000 tested, 1.1% active; in the data active means inhibition above about 75%; inconclusive means no clear call, values can overlap the other calls; tested in HMLE shEcad cells
T cruzi repl: inhibitors of intracellular T. cruzi growth, primary screen, luminescence, NIH3T3 host cells; T. cruzi beta-gal in NIH3T3, 90 h; inhibition, % (no concentration beside the values); 300,000 tested, 1.4% active;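 active means mean inhibition across valid replicates above about 55%, limit read from the data; inconclusive means mean below that limit but half or more replicates reach it; inactive means mean below it, under half of replicates reach it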;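 further: signal also drops with host cell toxicity which is not excluded here; 0% = plate median of DMSO wells and 100% = zero luminescence signal; higher percent means less beta-gal luminescence so fewer parasites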
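compound dosing = single 50 nL compound addition per well in DMSO | material = NIH/3T3 host cells with β-galactosidase reporter T. cruzi | input = 5,000 host fibroblasts per well | timing = ≥90 h infection period, 3 h prior cell attachment | read-out basis = percent inhibition of parasite-derived β-gal signal | detection = GalScreen β-gal luminescence, detergent lysis, 60 min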
* = called active by the depositor; ? = inconclusive; · = no result shown.

SMILES | Calb FLC | Beta cell apopt | A1 inh | H9c2 TAG inh | CSC inhib | T cruzi repl
Cc1ccc(-n2c(C)cc(/C=N/NC(N)=S)c2C)cc1 | ? | 7.5 | 0.2 | · | -8.4 | 65.3*
COc1ccc(C(=O)Nc2ccc3c(c2)C(=O)c2ccccc2C3=O)cc1OC | 5.1 | -1.9 | -0.3 | 11.1 | -6.8 | -3.5
O=C(/C=C/c1ccccc1)NC(NC(=S)Nc1ccc(Cl)cc1Cl)C(Cl)(Cl)Cl (stereo unspecified) | -28.0 | 26.7 | -0.1 | · | 110.3* | 77.8*
CCN1CCN(Cc2nnc(-c3ccc(C)cc3)o2)CC1 | -15.3 | -3.7 | 0.6 | · | 2.5 | 2.1
COc1cccc(-c2sc3ccc(OC)cc3c2-c2ccc(OCCN3CCCC3)cc2)c1 | · | · | · | 18.4 | · | ·
CC(C)c1ccc2c(c1)CC[C@H]1[C@](C)(CN)CCC[C@]21C | · | · | · | 122.3 | · | ·
COc1cc(NC(=O)CCN2CCN(Cc3ccccc3)CC2)cc(OC)c1 | -15.8 | 7.3 | 1.6 | -18.8 | 3.3 | 7.3
CC(C)[C@H](NC(=O)c1cccc(S(=O)(=O)N2CCOCC2)c1)C(=O)OCC(=O)Nc1cccc(Br)c1 | · | · | · | -3.4 | · | ·
O=S(=O)(CC(CN1CCCCC1)N1CCCCC1)c1ccc2ccccc2c1 (stereo unspecified) | -3.8 | · | · | 68.8 | · | 70.6*
CC(C)C(NS(=O)(=O)c1ccccc1F)C(=O)OCC(=O)NCc1ccco1 (stereo unspecified) | · | · | · | -2.8 | · | ·
NC(=S)N/N=C/c1c(O)c(Br)cc2oc3c(c12)CCCC3 | 30.9 | 82.4* | 0.3 | -27.3 | 38.7 | 18.5
CCN(Cc1ccc(C#CCCO)cc1)CC1CCCN(CCc2cccc(F)c2)C1 (stereo unspecified) | 9.7 | 5.9 | -0.9 | 6.6 | 12.2 | 63.9*
O=C(C1=C[C@@H](c2ccc(C(F)(F)F)cc2)C[C@@H](OCc2ccc(CO)cc2)O1)N1CCN(Cc2ccc3c(c2)OCO3)CC1 | -2.7 | 6.1 | -0.6 | -18.9 | 44.1 | 29.8
C=CCc1cccc(/C=N/NC(=O)c2ccccc2OC)c1O | 42.9 | 93.9* | -1.7 | · | -1.8 | 62.0*
CCCC(NS(=O)(=O)c1ccc(-c2ccc(=O)[nH]n2)s1)c1cccs1 (stereo unspecified) | -1.8 | -0.2 | -0.3 | · | 1.0 | -7.5
CCOc1ccc(S(=O)(=O)N(CC(=O)Nc2cccnc2)c2ccc(F)cc2)cc1 | 4.5 | 4.1 | 0.2 | 18.3 | 4.9 | 12.3
O=[N+]([O-])c1ccc(CSc2ccc(S(=O)(=O)N3CCCCC3)cn2)cc1 | · | 0.2 | 0.3 | -22.2 | -7.5 | ·
CC(C)(C)OC(=O)N/N=C\c1ccc([N+](=O)[O-])s1 | -5.7 | 1.5 | 0.0 | 10.8 | -15.3 | 57.3*
Cc1ccc(Cn2c(O)c(N=NC(=S)Nc3ccccc3F)c3ccccc32)cc1 | -5.7 | 14.3 | 0.4 | -8.1 | 26.9 | 65.8*
NC(=S)N/N=C/c1ccccc1O | -39.8 | 91.5* | 0.6 | 2.0 | 7.7 | 7.1
O=C(Nc1ncnc2c1C(c1ccccc1)c1c(ccc3ccccc13)O2)c1ccccc1 (stereo unspecified) | · | 81.7* | -1.7 | 31.1 | · | ·
CN(C(=O)COC(=O)CSc1ccccc1)c1c(N)n(Cc2ccccc2)c(=O)[nH]c1=O | · | · | · | -3.4 | · | ·
O=C(CCNS(=O)(=O)c1ccccc1F)OCc1ccccc1Cl | · | -4.5 | -0.2 | 1.1 | -15.0 | ·
O=C(O)/C=C/C(=O)c1c(-c2ccccc2)[nH]c2ccccc12 | -20.3 | -6.6 | -0.4 | · | -13.3 | -28.1
CCn1c2ccccc2c2cc(/C=N/O)ccc21 | 43.6 | -4.3 | 0.5 | 19.9 | -15.2 | -11.8
SMILES | Calb FLC | Beta cell apopt | A1 inh | H9c2 TAG inh | CSC inhib | T cruzi repl
CC(=O)c1cccc(NC(=O)COc2cc(C)on2)c1 | · | -1.8 | 0.2 | 3.8 | 2.5 | ·
Cc1ccc(S(=O)(=O)c2c(C)nn(C(C)(C)C)c2OC(=O)c2cccs2)cc1 | 10.7 | -10.6 | 0.3 | 2.9 | 84.2* | 2.3
Cc1ccc2sc(NNC(=O)c3cc(-c4cccs4)nc4ccccc34)nc2c1C | -6.9 | · | 0.3 | · | 38.2 | 42.7
COCCn1c(=S)[nH]c2cc(C(=O)N3CCN(Cc4ccc5c(c4)OCO5)CC3)ccc2c1=O | · | 5.6 | 0.3 | 3.0 | · | ·
Cc1ccc(/C=C/C(=O)c2ccccc(=O)c2O)cc1C | 99.3* | 22.5 | 2.5 | · | 96.7* | 58.8*
Cc1cccc(Nc2nc(N)c([N+](=O)[O-])c(N3CC(C)CC(C)C3)n2)c1 (stereo unspecified) | 2.5 | ? | 0.6 | · | 104.6* | 19.4
c1ccc(-c2onc(-c3ccco3)c2-c2ccc3[nH]ccc3c2)cc1 | 4.2 | -1.7 | -1.2 | 6.9 | 119.8* | 25.2
CCN1CCN(c2ccc(S(=O)(=O)N3CCCCC3)cc2NC(=O)c2ccc(C)o2)CC1 | 3.4 | 7.7 | -0.2 | 4.2 | -13.1 | 54.6*
Cc1nnc(SCC(=O)Nc2cc(C(F)(F)F)ccc2N2CCOCC2)o1 | -6.5 | 3.0 | -0.2 | -13.7 | · | -4.8
CCN(CC(=O)Nc1ccc(NC(C)=O)cc1)C(=O)c1ccc(N2C(=O)c3ccccc3C2=O)cc1 | · | · | · | 14.0 | · | ·
CN(C)CCNc1nc2sc3c(c2c(=O)n1CCc1ccccc1)CCCCC3 | 13.7 | 7.1 | 0.9 | 79.6* | 105.7* | 58.5*
Cn1c2ccccc2c(=O)c2cc(C#Cc3ccccn3)ccc21 | 13.9 | -2.6 | -7.0 | 10.2 | 82.3* | -12.7
Nc1nc(Cl)nc2c1ncn2[C@@H]1O[C@H](CO)[C@@H](O)[C@H]1O | 2.0 | -2.1 | 0.0 | 16.4 | -8.8 | 12.4
CC(=O)N1CCN(c2ncnc3sc(-c4ccccc4)cc23)CC1 | 24.6 | -3.7 | ? | -16.9 | 18.8 | 3.6
O=C(Cc1ccc([N+](=O)[O-])cc1)NNC(=O)c1ccc2c(c1)OCO2 | 113.2* | -4.1 | 1.9 | -4.8 | 9.7 | ·
Cc1ccc(NC(=O)C2COc3ccccc3O2)cc1C (stereo unspecified) | 1.8 | · | 0.1 | -5.4 | 1.6 | -1.2
C/C(Cl)=C\Cn1c(O)c(N=NC(N)=S)c2ccccc21 | -16.6 | 10.7 | 0.7 | 4.9 | 21.5 | 60.5*
CC1Sc2ccc(S(=O)(=O)N3CCC(C(=O)Nc4cccc(Cl)c4)CC3)cc2NC1=O (stereo unspecified) | 14.6 | 41.8 | -0.9 | · | 16.3 | 25.7
O=C(Nc1cccc(-c2cn3ccccc3n2)c1)c1ccccc1 | 22.5 | 9.7 | -1.3 | 5.5 | 7.5 | -8.5
COCC(=O)N1CCC(Oc2ccc(C(=O)NCc3cc(C(C)C)no3)cc2)CC1 | -1.1 | 5.7 | 0.3 | -4.4 | 19.4 | -13.6
